Measurements: ChEMBL document CHEMBL4406881, “Design, synthesis and biological evaluation of benzoylacrylic acid shikonin ester derivatives as irreversible dual inhibitors of tubulin and EGFR” (Bioorg Med Chem, 2019)

Key:
NCI-H1975 = test: Antiproliferative activity against human NCI-H1975 cells assessed as reduction in cell viability after 24 hrs by MTT assay; assay type: functional, cell-based; settings: NCI-H1975, 24 h
Outline: (§1)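 MTT colorimetric assay. Cells in log phase in medium with 10% FBS were seeded at 10⁴ cells/well and left overnight at 37 °C, 5% CO₂ to reattach. Compounds were added at 0.1, 1, 10 and 100 μM in 10% FBS for 24 h. IC50 reported as mean ± SD of three independent experiments.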

NCI-H460 = test: Antiproliferative activity against human H460 cells assessed as reduction in cell viability after 24 hrs by MTT assay; assay type: functional, cell-based; settings: NCI-H460, 24 h; outline: as §1
MCF7 = test: Antiproliferative activity against human MCF7 cells assessed as reduction in cell viability after 24 hrs by MTT assay; assay type: functional, cell-based; settings: MCF7, 24 h; outline: as §1
[1] = Cytotoxicity against human LO2 cells assessed as reduction in cell viability after 24 hrs by MTT assay; assay type: cell-based, L02; outline: as §1
[2] = molecular target: T1, Epidermal growth factor receptor (Homo sapiens, UniProt P00533); test: Inhibition of C-terminal His-tagged N-terminal GST-tagged human EGFR (668 to 1210 residues) expressed in baculovirus infected Sf9 cells after 30 mins in presence of gamma-[32p-ATP] binding assay
T1 sequence (P00533 whole entry, the tested form may be a part): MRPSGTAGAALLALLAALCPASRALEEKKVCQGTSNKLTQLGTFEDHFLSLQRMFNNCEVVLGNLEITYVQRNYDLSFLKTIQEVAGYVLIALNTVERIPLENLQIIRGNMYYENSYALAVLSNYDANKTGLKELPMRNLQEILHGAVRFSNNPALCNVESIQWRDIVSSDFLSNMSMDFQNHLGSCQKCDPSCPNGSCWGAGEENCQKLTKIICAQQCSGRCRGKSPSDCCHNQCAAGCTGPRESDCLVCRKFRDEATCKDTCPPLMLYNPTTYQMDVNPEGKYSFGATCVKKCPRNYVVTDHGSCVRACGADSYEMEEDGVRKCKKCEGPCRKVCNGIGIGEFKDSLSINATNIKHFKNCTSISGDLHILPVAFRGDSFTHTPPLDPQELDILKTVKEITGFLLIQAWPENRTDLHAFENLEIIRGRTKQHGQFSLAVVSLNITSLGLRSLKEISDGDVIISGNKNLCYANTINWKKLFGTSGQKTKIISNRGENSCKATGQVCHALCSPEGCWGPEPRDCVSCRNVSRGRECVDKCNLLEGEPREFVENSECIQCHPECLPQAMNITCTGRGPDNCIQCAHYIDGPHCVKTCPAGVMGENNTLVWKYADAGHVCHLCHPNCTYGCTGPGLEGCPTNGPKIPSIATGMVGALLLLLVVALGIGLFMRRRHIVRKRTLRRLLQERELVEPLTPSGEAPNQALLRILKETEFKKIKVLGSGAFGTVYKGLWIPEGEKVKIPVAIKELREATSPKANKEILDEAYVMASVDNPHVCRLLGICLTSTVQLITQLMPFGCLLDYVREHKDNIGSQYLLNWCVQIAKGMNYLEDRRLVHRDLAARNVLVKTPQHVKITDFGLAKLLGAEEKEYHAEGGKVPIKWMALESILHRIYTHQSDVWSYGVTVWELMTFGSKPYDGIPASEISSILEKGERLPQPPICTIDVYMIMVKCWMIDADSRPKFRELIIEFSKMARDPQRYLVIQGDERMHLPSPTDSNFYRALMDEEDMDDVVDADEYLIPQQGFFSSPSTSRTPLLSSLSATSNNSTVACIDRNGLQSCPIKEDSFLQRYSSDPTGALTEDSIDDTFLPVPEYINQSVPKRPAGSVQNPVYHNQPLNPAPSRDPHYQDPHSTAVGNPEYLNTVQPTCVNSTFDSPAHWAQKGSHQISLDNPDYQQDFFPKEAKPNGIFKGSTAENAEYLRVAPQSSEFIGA

A549 [3] = test: Antiproliferative activity against human A549 cells assessed as reduction in cell viability after 24 hrs by MTT assay; assay type: functional, cell-based; settings: A549, 24 h
HeLa = test: Antiproliferative activity against human HeLa cells assessed as reduction in cell viability after 24 hrs by MTT assay; assay type: functional, cell-based; outline: as §1
[4] = molecular target: T1, Epidermal growth factor receptor; test: Potency index, ratio of shi-konin IC50 to compound IC50 for inhibition of C-terminal His-tagged N-terminal GST-tagged human EGFR (668 to 1210 residues) expressed in baculovirus infected Sf9 cells after 30 mins in presence of gamma-[32p-ATP] binding assay
[5] = Toxicity in ip dosed Balb/c mouse xenografted with human A549 cells assessed as reduction in body weight at 2 mg/kg, ip administered once every two days for 32 days and measured for every 2 days; assay type: organism-based; settings: in vivo
Outline: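 Female BALB/c nude mice (5-6 weeks) received 6×10^6 A549 cells s.c. in the flank. After two weeks (tumours ~90 mm³) they were split into 5 groups (n = 8). Dosing was 2 or 4 mg/kg, dissolved in DMSO, i.p. once every two days for 16 doses; DMSO vehicle served as control. Body weight and tumour volume (L×S²/2) were recorded every two days; mice were killed at day 32.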

A549 [6] = test: Induction of apoptosis in human A549 cells assessed as high mitochondrial membrane potential after 20 mins by JC-1 staining-based flow cytometric analysis (reference value: 90.6%); assay type: functional
A549 [7] = test: Induction of apoptosis in human A549 cells assessed as low mitochondrial membrane potential after 20 mins by JC-1 staining-based flow cytometric analysis (reference value: 6.3%); assay type: functional

SMILES | IC50 (NCI-H1975) [µM] | IC50 (NCI-H460) [µM] | IC50 (MCF7) [µM] | CC50 at 24 h [1] [µM] | IC50 [2] [µM] | IC50 (A549 [3]) [µM] | IC50 (HeLa) [µM] | Ratio IC50 [4] | Activity [5] | Activity (A549 [6]) [%] | Activity (A549 [7]) [%]
CC(C)=CC[C@@H](OC(=O)/C=C\C(=O)c1cc(C)ccc1C)C1=CC(=O)c2c(O)ccc(O)c2C1=O | 10.2 | 13.2 | 5.28 | 78.1 | > 0.15 | 13.1 | 10.2 | – | – | – | –
CC(C)=CC[C@@H](OC(=O)/C=C\C(=O)c1cc(F)ccc1C)C1=CC(=O)c2c(O)ccc(O)c2C1=O | 7.26 | 8.35 | 10.1 | 93.5 | 0.0234 | 13.4 | 14.2 | 6 | – | – | –
CC(C)=CC[C@@H](O)C1=CC(=O)c2c(O)ccc(O)c2C1=O [SHIKONIN] | 4.28 | 5.04 | 9.55 | 12.2 | 0.139 | 6.13 | 7.84 | – | Toxic | – | –
CC(C)=CC[C@@H](OC(=O)/C=C\C(=O)c1ccc(C)cc1C)C1=CC(=O)c2c(O)ccc(O)c2C1=O | 16.6 | 9.17 | 7.89 | > 100 | > 0.15 | 10.2 | 18.6 | – | – | – | –
CC(C)=CC[C@@H](OC(=O)/C=C\C(=O)c1ccc(C)cc1F)C1=CC(=O)c2c(O)ccc(O)c2C1=O | 9.56 | 13.6 | 6.64 | > 100 | 0.12 | 12.6 | 15.1 | – | – | – | –
CC(C)=CC[C@@H](OC(=O)/C=C\C(=O)c1cc(Cl)ccc1C)C1=CC(=O)c2c(O)ccc(O)c2C1=O | 18.3 | 10.3 | 18.6 | 83.3 | 0.146 | 13.2 | 9.34 | – | – | – | –
CC(C)=CC[C@@H](OC(=O)/C=C\C(=O)c1ccc(C)cc1)C1=CC(=O)c2c(O)ccc(O)c2C1=O | 10.2 | 11.4 | 9.14 | 64.2 | 0.0452 | 9.72 | 8.96 | – | – | – | –
CCc1ccc(C(=O)/C=C\C(=O)O[C@H](CC=C(C)C)C2=CC(=O)c3c(O)ccc(O)c3C2=O)cc1 | 12.4 | 16.4 | 9.37 | 92.4 | 0.0508 | 14.5 | 15.2 | – | – | – | –
N#CC(C#N)=NNc1cccc(Cl)c1 [CARBONYL CYANIDE M-CHLOROPHENYLHYDRAZONE] | – | – | – | – | – | – | – | – | – | 26.5 | 67.9
